ChEMBL document CHEMBL1125276 (J Med Chem, 1991)

What was measured:
P388 [1] = assay: Long-term survivors (LTS) for 60 days at optimal dose of 8.00 mg/kg for antitumor activity against P388 leukemia cells in 5 mice.; format: functional, Mus musculus
L1210 = assay: Tested for the inhibition of L1210 cell proliferation.; format: functional, cell-based; conditions: Mus musculus
In short: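 L1210 cells were grown in RPMI 1640 with 10% FCS, 2 mM L-glutamine and 10 mM HEPES (pH 7.4). Exponential-phase cells (10^5 cells/mL) were exposed for 24 h to 5 drug concentrations in triplicate, then pulsed 3 h with 0.5 µCi/mL [3H]thymidine. Cells were harvested onto filters and counted. IC50 is 50% inhibition of incorporation versus untreated cells, given as the mean of 2–5 independent experiments.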

P388 [2] = assay: Compound was tested for T/C range at optimal dose of 8.00 mg/kg for antitumor activity against P388 leukemia cells in mice.; format: functional, Mus musculus
P388 [3] = assay: Compound was tested for T/C range at optimal dose of 1.5 mg/kg for antitumor activity against P388 leukemia cells in mice.; format: functional, Mus musculus
P388 [4] = assay: Long-term survivors (LTS) for 60 days at optimal dose of 1.5 mg/kg for antitumor activity against P388 leukemia cells in 6 mice.; format: functional, Mus musculus

SMILES | LTS (P388 [1]) | IC50 (L1210) [nM] | T/C (P388 [2]) [%] | T/C (P388 [3]) [%] | LTS (P388 [4])
CCOP(=O)(OCC)[C@H](Cc1ccccc1)NC(=O)[C@@]1(O)[C@H](O)[C@]2(CC)C=CCN3CC[C@@]4(c5cc([C@@]6(C(=O)OC)C[C@@H]7CN(CCc8c6[nH]c6ccccc86)C[C@](O)(CC)C7)c(OC)cc5N(C)[C@@H]14)[C@@H]32 | 0 | 9.64 | 229 | – | –
CCOP(=O)(OCC)C(CC(C)C)NC(=O)[C@@]1(O)[C@H](O)[C@]2(CC)C=CCN3CC[C@@]4(c5cc([C@@]6(C(=O)OC)C[C@@H]7CN(CCc8c6[nH]c6ccccc86)C[C@](O)(CC)C7)c(OC)cc5N(C)[C@@H]14)[C@@H]32 (mixture of isomers) | – | 3.13 | – | 261 | 1
